Molecules are shown by their SMILES. The source made the active and inactive calls. The calls are words filed in the database; no cut-off is given here.

In ChEMBL document CHEMBL4190396, “Discovery of Novel Small-Molecule Inhibitors of NF-κB Signaling with Antiinflammatory and Anticancer Properties” (J Med Chem, 2018) one finds inhibition, IC50 and Activity data, which are given here for one compound.

The target in series [1] is Toll-like receptor 9 (Homo sapiens) (UniProt Q9NR96). The series can be described thus: Antagonist activity at human TLR9 expressed in HEK293 cells assessed as decrease in CpG-ODN2006-induced NF-kappaB activation-mediated SEAP production at 10^-9 to 10^-5 M after 24 hrs by Quanti-blue-based assay. In kind it is cell-based. The essentials: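 HEK293 cells stably carrying a human TLR plus an NF-κB-driven SEAP reporter, seeded 5×10^4/well for 24 h at 37 °C, then stimulated: Pam3CSK4 100 µg/mL (TLR1/2), Pam2CSK4 100 µg/mL, poly I:C 5 µg/mL (TLR3), LPS 20 ng/mL (TLR4), flagellin 100 ng/mL (TLR5), R848 1 µg/mL (TLR7, TLR8), CpG-ODN2006 1 µg/mL (TLR9). After 24 h with compound, supernatant mixed with QUANTI-Blue, 1 h 37 °C, OD 620 nm.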
Sequence of Toll-like receptor 9 (Homo sapiens) (Q9NR96 whole entry): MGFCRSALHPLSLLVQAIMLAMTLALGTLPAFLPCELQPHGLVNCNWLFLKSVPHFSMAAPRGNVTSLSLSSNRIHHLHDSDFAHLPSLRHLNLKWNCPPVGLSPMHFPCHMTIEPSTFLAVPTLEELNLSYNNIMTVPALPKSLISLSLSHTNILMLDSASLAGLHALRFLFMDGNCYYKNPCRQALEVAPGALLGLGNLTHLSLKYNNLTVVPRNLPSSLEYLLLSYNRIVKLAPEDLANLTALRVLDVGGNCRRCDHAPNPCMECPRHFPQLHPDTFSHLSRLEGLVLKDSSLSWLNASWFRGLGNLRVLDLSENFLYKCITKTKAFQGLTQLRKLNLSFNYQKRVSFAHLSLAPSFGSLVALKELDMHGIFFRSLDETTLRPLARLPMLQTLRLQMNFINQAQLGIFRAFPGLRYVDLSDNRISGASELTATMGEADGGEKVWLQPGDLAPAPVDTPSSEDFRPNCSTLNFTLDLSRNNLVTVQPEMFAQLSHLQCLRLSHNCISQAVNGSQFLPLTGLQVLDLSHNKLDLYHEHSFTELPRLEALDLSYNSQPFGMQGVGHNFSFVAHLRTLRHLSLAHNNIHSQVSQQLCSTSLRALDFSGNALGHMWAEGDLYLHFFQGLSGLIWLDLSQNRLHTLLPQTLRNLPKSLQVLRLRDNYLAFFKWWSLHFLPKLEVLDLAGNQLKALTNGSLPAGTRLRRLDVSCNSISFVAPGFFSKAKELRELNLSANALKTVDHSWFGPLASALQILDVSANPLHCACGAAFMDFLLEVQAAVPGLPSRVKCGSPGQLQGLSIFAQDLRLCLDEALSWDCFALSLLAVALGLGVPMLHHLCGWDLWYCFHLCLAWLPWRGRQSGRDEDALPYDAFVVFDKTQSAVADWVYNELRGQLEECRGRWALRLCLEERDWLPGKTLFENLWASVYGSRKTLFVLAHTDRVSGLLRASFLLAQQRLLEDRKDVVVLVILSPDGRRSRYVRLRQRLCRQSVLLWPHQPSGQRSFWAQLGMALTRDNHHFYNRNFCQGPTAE

Series [2] deals with Tumor necrosis factor receptor superfamily member 1A (Homo sapiens, UniProt P19438). The series can be described thus: Inhibition of TNFR in TLR null HEK-blue cells assessed as decrease in TNFalpha-stimulated NF-kappaB activation-mediated SEAP production after 24 hrs by Quanti-blue-based assay. In kind it is cell-based.
Sequence of Tumor necrosis factor receptor superfamily member 1A (P19438 whole entry): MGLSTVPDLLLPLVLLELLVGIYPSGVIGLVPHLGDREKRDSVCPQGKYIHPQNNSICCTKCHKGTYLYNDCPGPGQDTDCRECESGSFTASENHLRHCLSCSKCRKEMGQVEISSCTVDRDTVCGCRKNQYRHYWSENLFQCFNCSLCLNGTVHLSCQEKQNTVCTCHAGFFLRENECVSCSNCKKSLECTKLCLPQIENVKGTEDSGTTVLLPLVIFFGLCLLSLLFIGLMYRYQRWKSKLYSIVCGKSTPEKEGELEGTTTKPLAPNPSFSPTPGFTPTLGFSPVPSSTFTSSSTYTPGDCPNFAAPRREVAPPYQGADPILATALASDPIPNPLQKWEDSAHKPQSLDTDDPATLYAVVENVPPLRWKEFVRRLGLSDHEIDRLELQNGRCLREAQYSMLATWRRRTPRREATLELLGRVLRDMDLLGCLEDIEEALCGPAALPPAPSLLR
The target in series [3] is Interleukin-1 receptor type 1 (Homo sapiens, UniProt P14778). The experiment in a line: Inhibition of IL1R in TLR null HEK-blue cells assessed as decrease in IL-1beta-stimulated NF-kappaB activation-mediated SEAP production after 24 hrs by Quanti-blue-based assay. In kind it is cell-based.
Sequence of Interleukin-1 receptor type 1 (P14778 whole entry): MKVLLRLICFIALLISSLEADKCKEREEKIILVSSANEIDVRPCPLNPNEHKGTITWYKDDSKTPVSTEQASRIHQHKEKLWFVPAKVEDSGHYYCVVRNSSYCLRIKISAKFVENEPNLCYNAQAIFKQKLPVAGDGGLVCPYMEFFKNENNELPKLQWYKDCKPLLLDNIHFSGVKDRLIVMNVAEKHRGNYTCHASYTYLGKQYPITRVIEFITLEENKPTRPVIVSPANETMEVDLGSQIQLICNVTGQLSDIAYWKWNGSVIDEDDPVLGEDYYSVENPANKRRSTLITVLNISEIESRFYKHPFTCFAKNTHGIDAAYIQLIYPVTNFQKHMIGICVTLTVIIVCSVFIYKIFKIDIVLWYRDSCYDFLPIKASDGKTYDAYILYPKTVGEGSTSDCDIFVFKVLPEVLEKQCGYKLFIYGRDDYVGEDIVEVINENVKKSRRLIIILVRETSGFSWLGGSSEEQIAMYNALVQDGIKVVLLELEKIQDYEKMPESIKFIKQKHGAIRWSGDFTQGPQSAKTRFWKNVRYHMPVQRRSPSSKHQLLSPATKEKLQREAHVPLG
The target in series [4] is Protein kinase C (PKC) (Homo sapiens) (UniProt O94806+P41743+P17252+P05129+Q05655+P05771+Q05513+Q02156+P24723+Q15139+Q04759). The series can be described thus: (§1) Inhibition of PKC in TLR null HEK-blue cells assessed as inhibition of PMA-induced NF-kappaB activation-mediated SEAP production after 24 hrs by Quanti-blue-based assay. It counts as cell-based.
The target in series [5] is Protein kinase C (PKC). Described as §1. It counts as cell-based, Homo sapiens.
Series [6] is described as follows: Inhibition of IFN-gamma-induced NFkappaB activation in mouse RAW264.7 cells assessed as reduction in nitric oxide production after 18 hrs by DAN assay. In kind it is cell-based. The note with it: RAW264.7, 18 h. The method, boiled down: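 Mouse RAW 264.7 macrophages stimulated with IFN-γ alongside compound; NF-κB-mediated NO output measured by the 2,3-diaminonaphthalene (DAN) nitrite assay.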

Series [7] has as its target NF-kappa-B inhibitor alpha (Mus musculus) (UniProt Q9Z1E3). The experiment in a line: Inhibition of LPS-induced IkB-alpha phosphorylation in mouse RAW264.7 cells at 1 to 10 uM preincubated for 1 hr followed by LPS stimulation for 15 to 30 mins by Western blot method. It counts as cell-based. The essentials: (§2)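 RAW 264.7 cells, 3×10^6 per dish overnight, pretreated 1 h with 1, 5 or 10 µM, then LPS 100 ng/mL for 15 or 30 min; nuclear/cytoplasmic lysates (20–30 µg) run on 10% SDS-PAGE, immunoblotted for phospho/total proteins, GAPDH loading control, ECL, densitometry; three independent experiments.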

Series [8] concerns RAW264.7. The experiment in a line: Inhibition of LPS-induced PI3K phosphorylation in mouse RAW264.7 cells at 1 to 10 uM preincubated for 1 hr followed by LPS stimulation for 15 to 30 mins by Western blot method. In kind it is cell-based. The essentials:
as §2
A general note: A western blot detects proteins with antibodies after separation by electrophoresis.

Series [9] has as its system RAW264.7. The series can be described thus: Inhibition of LPS-induced PI3K-mediated AKT phosphorylation in mouse RAW264.7 cells at 1 to 10 uM preincubated for 1 hr followed by LPS stimulation for 15 to 30 mins by Western blot method. In kind it is cell-based. The essentials: as §2
For series [10], the system named is RAW264.7. The series can be described thus: Inhibition of LPS-induced JNK phosphorylation in mouse RAW264.7 cells at 1 to 10 uM preincubated for 1 hr followed by LPS stimulation for 15 to 30 mins by Western blot method. In kind it is cell-based. The essentials:
as §2

Series [11] has as its target Proto-oncogene tyrosine-protein kinase Src (Mus musculus) (UniProt P05480). The series can be described thus: Inhibition of LPS-induced SRC phosphorylation in mouse RAW264.7 cells preincubated for 1 hr followed by LPS stimulation for 30 mins by Western blot method. It counts as cell-based. The method, boiled down: as §2
Series [12] concerns the target Tyrosine-protein kinase SYK (Mus musculus) (UniProt P48025). The experiment in a line: Inhibition of LPS-induced SYK phosphorylation in mouse RAW264.7 cells preincubated for 1 hr followed by LPS stimulation for 30 mins by Western blot method. It counts as cell-based. The essentials:
as §2

Series [13] deals with Proto-oncogene tyrosine-protein kinase Src (Homo sapiens) (UniProt P12931). The experiment in a line: Inhibition of wild-type human partial length SRC (L240 to L536 residues) expressed in bacterial expression system assessed as residual activity at 10 uM by Kinomescan method relative to control.
Sequence of Proto-oncogene tyrosine-protein kinase Src (Homo sapiens) (P12931 2-536 limits assumed): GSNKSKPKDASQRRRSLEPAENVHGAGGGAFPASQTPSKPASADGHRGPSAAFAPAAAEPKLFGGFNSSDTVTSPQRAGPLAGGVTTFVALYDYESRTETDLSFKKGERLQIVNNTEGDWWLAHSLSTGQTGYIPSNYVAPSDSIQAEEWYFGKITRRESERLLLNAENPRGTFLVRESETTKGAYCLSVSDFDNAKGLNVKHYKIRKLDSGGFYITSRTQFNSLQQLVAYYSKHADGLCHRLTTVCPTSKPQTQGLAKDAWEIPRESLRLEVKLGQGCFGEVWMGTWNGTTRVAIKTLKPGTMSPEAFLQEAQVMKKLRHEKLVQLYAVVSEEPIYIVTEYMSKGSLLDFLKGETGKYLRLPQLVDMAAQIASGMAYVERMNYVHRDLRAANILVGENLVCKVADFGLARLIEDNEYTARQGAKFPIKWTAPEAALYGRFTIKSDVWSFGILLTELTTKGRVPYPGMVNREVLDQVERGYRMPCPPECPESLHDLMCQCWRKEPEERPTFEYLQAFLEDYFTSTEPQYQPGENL
Series [14] has as its target Tyrosine-protein kinase SYK (Homo sapiens) (UniProt P43405). The experiment in a line: Inhibition of wild-type human partial length SYK (D354 to N635 residues) expressed in bacterial expression system assessed as residual activity at 10 uM by Kinomescan method.
Series [15] deals with RAW264.7. The series can be described thus: Antiinflammatory activity in mouse RAW264.7 cells assessed as decrease in LPS-induced TNFalpha production preincubated for 30 mins followed by LPS stimulation measured after 18 hrs by ELISA. It counts as functional, cell-based. The essentials: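 RAW 264.7 cells, 1.5×10^6/well, 24 h, medium refreshed; pretreated with increasing compound 30 min, then LPS 100 ng/mL for 18 h; supernatant TNF-α quantified by sandwich ELISA against recombinant mouse standards.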

Series [16] deals with RAW264.7. The experiment in a line: Antiinflammatory activity in mouse RAW264.7 cells assessed as decrease in LPS-induced NO production after 18 hrs by DAN assay. It counts as functional, cell-based. The method, boiled down:
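RAW 264.7 cells at 2×10^5 cells/mL, 24 h, medium refreshed, then LPS 100 ng/mL with or without graded compound for 18 h; nitrite in medium reacted with 2,3-diaminonaphthalene (0.05 mg/mL in 0.62 M HCl), 15 min in dark, as NO readout. n = 3, mean ± SD.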

Series [17] has as its system HMEC. The series can be described thus: Cytotoxicity against HMEC up to 40 uM after 24 to 48 hrs by WST1 assay. It counts as cell-based. The note with it: human. (In general: Tetrazolium dyes change colour on reduction, which living cells bring about.)
Series [18] relates to HeLa. The series can be described thus: Cell cycle arrest in human HeLa cells assessed as accumulation at G0/G1 phase at 10 uM after 24 hrs by propidium iodide staining based flow cytometry (reference value: 49.4%). In kind it is functional. The method, boiled down: (§3)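 HeLa cells, 3×10^5/well, attached overnight, switched to serum-free medium for synchronisation, then DMSO or 5, 10, 20 µM for 24 h; cells fixed, PI-stained, G0/G1, S and G2/M fractions by flow cytometry; n = 3, mean ± SD.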
On the technique in general: In flow cytometry, cells or beads pass a laser one at a time.

The test system of series [19] is HeLa. The series can be described thus: Cell cycle arrest in human HeLa cells assessed as accumulation at S phase at 20 uM after 24 hrs by propidium iodide staining based flow cytometry (reference value: 34.9%). In kind it is functional. The method, boiled down:
as §3

The subject of series [20] is HeLa. The series can be described thus: Cell cycle arrest in human HeLa cells assessed as accumulation at G2/M phase at 5 uM after 24 hrs by propidium iodide staining based flow cytometry (reference value: 15.7%). It counts as functional. The essentials: as §3
The subject of series [21] is HeLa. The experiment in a line: Cell cycle arrest in human HeLa cells assessed as accumulation at G2/M phase at 10 uM after 24 hrs by propidium iodide staining based flow cytometry (reference value: 15.7%). In kind it is functional. The method, boiled down:
as §3

The test system of series [22] is HeLa. The series can be described thus: Cell cycle arrest in human HeLa cells assessed as accumulation at G0/G1 phase after 24 hrs by propidium iodide staining based flow cytometry. It counts as functional. The essentials:
as §3

Sequence of NF-kappa-B inhibitor alpha (Mus musculus) (Q9Z1E3 whole entry): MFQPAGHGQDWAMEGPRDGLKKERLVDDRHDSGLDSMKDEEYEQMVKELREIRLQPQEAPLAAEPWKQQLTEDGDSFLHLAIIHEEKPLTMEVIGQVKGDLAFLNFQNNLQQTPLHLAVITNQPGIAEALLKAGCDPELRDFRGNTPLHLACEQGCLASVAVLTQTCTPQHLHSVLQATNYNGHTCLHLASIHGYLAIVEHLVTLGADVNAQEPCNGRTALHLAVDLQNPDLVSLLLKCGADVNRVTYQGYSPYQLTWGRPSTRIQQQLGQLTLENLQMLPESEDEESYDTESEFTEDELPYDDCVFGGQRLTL
Sequence of Proto-oncogene tyrosine-protein kinase Src (Mus musculus) (P05480 2-535 limits assumed): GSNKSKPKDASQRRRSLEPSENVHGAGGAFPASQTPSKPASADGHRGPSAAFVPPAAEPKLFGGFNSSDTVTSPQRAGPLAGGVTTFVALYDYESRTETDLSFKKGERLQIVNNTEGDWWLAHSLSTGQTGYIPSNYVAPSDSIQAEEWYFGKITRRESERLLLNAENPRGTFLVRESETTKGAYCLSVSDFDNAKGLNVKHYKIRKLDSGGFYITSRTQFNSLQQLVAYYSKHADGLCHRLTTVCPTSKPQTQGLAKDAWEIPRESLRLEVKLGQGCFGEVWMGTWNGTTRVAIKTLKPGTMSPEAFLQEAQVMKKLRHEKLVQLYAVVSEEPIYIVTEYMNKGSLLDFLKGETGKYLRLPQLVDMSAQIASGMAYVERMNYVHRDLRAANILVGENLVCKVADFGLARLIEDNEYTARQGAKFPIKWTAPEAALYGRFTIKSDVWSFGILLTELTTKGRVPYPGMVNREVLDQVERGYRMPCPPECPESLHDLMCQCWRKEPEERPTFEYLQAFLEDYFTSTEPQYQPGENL
Sequence of Tyrosine-protein kinase SYK (Mus musculus) (P48025 whole entry, looked up): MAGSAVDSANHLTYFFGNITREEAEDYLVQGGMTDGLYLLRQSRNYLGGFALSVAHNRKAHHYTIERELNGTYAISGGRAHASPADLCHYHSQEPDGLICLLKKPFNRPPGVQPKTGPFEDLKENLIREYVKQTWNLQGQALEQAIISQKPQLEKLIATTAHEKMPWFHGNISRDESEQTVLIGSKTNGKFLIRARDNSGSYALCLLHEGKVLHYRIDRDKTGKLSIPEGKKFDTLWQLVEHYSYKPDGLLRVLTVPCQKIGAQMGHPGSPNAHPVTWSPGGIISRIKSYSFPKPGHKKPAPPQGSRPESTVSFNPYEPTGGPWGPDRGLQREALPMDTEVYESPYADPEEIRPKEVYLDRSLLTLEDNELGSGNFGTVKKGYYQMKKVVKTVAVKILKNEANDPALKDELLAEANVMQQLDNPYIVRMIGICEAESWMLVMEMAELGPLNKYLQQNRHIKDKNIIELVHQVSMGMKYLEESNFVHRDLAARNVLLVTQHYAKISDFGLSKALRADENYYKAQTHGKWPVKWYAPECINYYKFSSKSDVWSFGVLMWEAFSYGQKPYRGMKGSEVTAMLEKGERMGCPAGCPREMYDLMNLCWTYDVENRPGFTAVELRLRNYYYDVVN

Consider `O=C(NNC(=O)c1csc(-c2ccc(Cl)cc2Cl)n1)c1ccccn1`, for which the inhibition result in series [1], in series [7], in [8] and in series [9] was “Active” throughout. For the same compound, the IC50 – broadly, the concentration needed to halve the response being measured – was found to be 0.77 µM in series [2], 0.72 µM in [3], 0.37 µM in series [5] and 0.079 µM in [6]. Besides, the inhibition result in series [4], in series [11] and in series [12] was “Dose-dependent effect” throughout. The inhibition result in series [10] and in series [14] was “inactive” throughout. The Activity in series [13] was 75%; in [15] it was “Dose-dependent effect”; in [17] it was “Non-Toxic”; in series [18], 54.7%; in series [19] it was 29.1%; in series [20] it was 13.8%. The Activity in series [21] is 3.6%; in series [22], “Dose-dependent effect”. Also, the result in series [16] was Active.
